# Experimental data collected from several papers.
# Each line is one published result; the experiments were not run side by side.
# Target: Cyclin-dependent kinase-like 2 (CDKL2, Homo sapiens, UniProt Q92772)
# Residues used in one study (Q92772 1-493): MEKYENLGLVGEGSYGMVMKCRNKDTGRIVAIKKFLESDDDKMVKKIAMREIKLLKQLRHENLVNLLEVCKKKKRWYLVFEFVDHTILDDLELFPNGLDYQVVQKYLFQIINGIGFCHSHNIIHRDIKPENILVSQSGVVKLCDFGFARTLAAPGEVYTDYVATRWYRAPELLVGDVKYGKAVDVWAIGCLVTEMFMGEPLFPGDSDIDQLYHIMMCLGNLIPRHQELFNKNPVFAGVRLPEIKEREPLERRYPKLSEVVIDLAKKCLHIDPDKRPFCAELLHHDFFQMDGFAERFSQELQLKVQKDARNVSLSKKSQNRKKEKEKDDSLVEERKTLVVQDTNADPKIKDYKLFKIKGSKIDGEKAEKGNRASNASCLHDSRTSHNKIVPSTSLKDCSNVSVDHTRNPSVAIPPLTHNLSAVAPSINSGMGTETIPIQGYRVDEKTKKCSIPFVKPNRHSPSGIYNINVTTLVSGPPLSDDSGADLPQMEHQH
SMILES,effect on,technique,concentration,remaining binding [%]
CN(C)c1ncc(F)c(-c2cnn3ncccc23)n1,binding,,1 µM,89
O=C(c1ccc(Nc2ncc(Cl)c(-c3cc4ccccc4s3)n2)cc1)N1CCC(N2CCCC2)CC1,binding,competition with immobilised ligand,1 µM,2.4
CCN1CCN(Cc2ccc(C(=O)Nc3ccc(C)c(Oc4ccc5c(c4)CC(=O)N5)c3)cc2C(F)(F)F)CC1,binding,competition with immobilised ligand,1 µM,75
CO[C@@H](C)c1c(Nc2ccc([C@@H](N(C)C(=O)C3CCS(=O)(=O)CC3)C(F)(F)F)cc2)cnc2cc(Cl)nn12,cell-free assay,competition with immobilised ligand,1 µM,88
COc1cnc(Nc2cccc(S(N)(=O)=O)c2)nc1N1CCN(c2ccccc2)CC1,binding,competition with immobilised ligand,1 µM,100
CC(=O)N1CCC(c2ccc(C(=O)NC3=NCCN3)cc2C(F)(F)F)CC1,cell-free assay,competition with immobilised ligand,1 µM,100
c1cncc(-c2cccc(Nc3nccc(NC4CCCCC4)n3)c2)c1,binding,competition with immobilised ligand,10 µM,64
Cc1nc(Cc2cccc(C(F)(F)F)c2)sc1-c1ccc(C(N)=O)nc1,binding,competition with immobilised ligand,1 µM,92
COc1ncc2cc3ccccc3nc2c1C#N,binding,competition with immobilised ligand,5 µM,90
F[C@@H]1CCN(c2nccc(-c3cnn4ncccc34)n2)C1,binding,,1 µM,100
O=C(Nc1c[nH]nc1C(=O)NC1CCNCC1)c1cc(F)cc(F)c1,binding,competition with immobilised ligand,1 µM,89
O=C(c1ccc(Nc2ncc(Cl)c(-c3ccc(Cl)s3)n2)cc1)N1CCC(N2CCCC2)CC1,binding,competition with immobilised ligand,1 µM,2.3
CN(C)c1nccc(-c2cnn3ncccc23)n1,binding,,1 µM,100
O=C(Nc1cccnn1)N1CC(C/C=C/c2cncc(Oc3ccc(C(F)(F)F)cn3)n2)C1,cell-free assay,competition with immobilised ligand,1 µM,100
C[C@H]1CCN(c2nccc(-c3cnn4ncccc34)n2)C1,binding,,1 µM,100
CN(C)C(=O)Cn1cc(-c2nc(C3(c4ccc(-c5cnc(N)nc5)cc4)CC3)no2)cn1,cell-free assay,competition with immobilised ligand,1 µM,100
c1cnn2ncc(-c3ccnc(N4CCC45COC5)n3)c2c1,binding,,1 µM,91
O=C(c1ccc(Nc2nccc(-c3cc4ccccc4s3)n2)cc1)N1CCC(N2CCCC2)CC1,binding,competition with immobilised ligand,1 µM,8.8
N[C@H]1CCN(c2nccc(-c3cnn4ncccc34)n2)C1,binding,,1 µM,99
O=C1CCc2cc(Nc3cc(OC4CCOCC4)c([N+](=O)[O-])cc3Cl)ccc2N1,cell-free assay,competition with immobilised ligand,1 µM,92
Cc1cnn2ncc(-c3ccnc(N(C)C)n3)c2c1,binding,,1 µM,100
C[C@H](c1ccnc(Nc2nc3ccc(-c4cc(N(C)C)ncn4)cc3[nH]2)c1)N1CCN(C(=O)CC(F)(F)F)CC1,binding,competition with immobilised ligand,0.1 µM,100
